# Experimental data reported in ChEMBL document CHEMBL4689842, “EUbOPEN Chemogenomics Library wave 1” (2021).
# Assays:
# U2OS [1] = test: Multiplex assay against U2OS; assay type: toxicity, cell-based; settings: human
# How it was run: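 Live cells were stained at seeding with Hoechst33342, BioTracker Green Microtubule Cytoskeleton Dye, MitoTracker Red and Annexin V Alexa Fluor 680. Following compound addition, they were imaged on a CQ1 microscope at 37°C and 5% CO2 and gated by CellPathfinder machine learning into Hoechst high-intensity objects or normal cells, with normal cells split into healthy, pyknosed or fragmented nuclei and pyknosed cells into mitotic or apoptotic. Tubulin, mitochondrial-mass and membrane-permeability phenotypes are per cents of healthy-nucleus cells.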
# U2OS [2] = test: Incucyte cell viability with U2OS; assay type: toxicity, cell-based; settings: human, 10 µM, compound concentration 10 uM; note: filed as whole numbers so only -1 and 0 and 1 occur
# [3] = 12 h, 1 µM, compound concentration 1 uM, replicate 1
# [4] = 12 h, 1 µM, compound concentration 1 uM, replicate 2
# [5] = 12 h, 10 µM, compound concentration 10 uM, replicate 1
# [6] = 12 h, 10 µM, compound concentration 10 uM, replicate 2
# [7] = 24 h, 1 µM, compound concentration 1 uM, replicate 1
# [8] = 24 h, 1 µM, compound concentration 1 uM, replicate 2
# [9] = 24 h, 10 µM, compound concentration 10 uM, replicate 1
# [10] = 24 h, 10 µM, compound concentration 10 uM, replicate 2
# [11] = 48 h, 1 µM, compound concentration 1 uM, replicate 1
# [12] = 48 h, 1 µM, compound concentration 1 uM, replicate 2
# [13] = 48 h, 10 µM, compound concentration 10 uM, replicate 1
# [14] = 48 h, 10 µM, compound concentration 10 uM, replicate 2
compound,measurement,setting,value
Nc1nc2c(c(N3CCNCC3)n1)CCC1=C2[C@@H]2CCCC[C@@H]2O1,Population Apoptotic (%),U2OS [1]; [3],34%
same,Population Fragmented Nuclei (%),U2OS [1]; [3],14%
same,Population Healthy Nuclei (%),U2OS [1]; [3],66%
same,Population Hoechst High Intensity Objects (%),U2OS [1]; [3],7%
same,Population Membrane Permeable-Phenotype (%),U2OS [1]; [3],4%
same,Population Mitochondria Different-Phenotype (%),U2OS [1]; [3],9%
same,Population Mitotic Cells (%),U2OS [1]; [3],65%
same,Population Normal (%),U2OS [1]; [3],92%
same,Population Tubulin-Different-Phenotype (%),U2OS [1]; [3],7%
same,Total Cell Count,U2OS [1]; [3],167
same,Population Apoptotic (%),U2OS [1]; [4],0%
same,Population Fragmented Nuclei (%),U2OS [1]; [4],20%
same,Population Healthy Nuclei (%),U2OS [1]; [4],61%
same,Population Hoechst High Intensity Objects (%),U2OS [1]; [4],15%
same,Population Membrane Permeable-Phenotype (%),U2OS [1]; [4],8%
same,Population Mitochondria Different-Phenotype (%),U2OS [1]; [4],27%
same,Population Mitotic Cells (%),U2OS [1]; [4],100%
same,Population Normal (%),U2OS [1]; [4],84%
same,Population Pyknosed Nuclei (%),U2OS [1]; [4],18%
same,Population Tubulin-Different-Phenotype (%),U2OS [1]; [4],21%
same,Total Cell Count,U2OS [1]; [4],71
same,Population Apoptotic (%),U2OS [1]; [5],26%
same,Population Fragmented Nuclei (%),U2OS [1]; [5],13%
same,Population Healthy Nuclei (%),U2OS [1]; [5],62%
same,Population Hoechst High Intensity Objects (%),U2OS [1]; [5],9%
same,Population Membrane Permeable-Phenotype (%),U2OS [1]; [5],11%
same,Population Mitochondria Different-Phenotype (%),U2OS [1]; [5],88%
same,Population Mitotic Cells (%),U2OS [1]; [5],73%
same,Population Normal (%),U2OS [1]; [5],90%
same,Population Pyknosed Nuclei (%),U2OS [1]; [5],24%
same,Population Tubulin-Different-Phenotype (%),U2OS [1]; [5],93%
same,Total Cell Count,U2OS [1]; [5],135
same,Population Apoptotic (%),U2OS [1]; [6],27%
same,Population Fragmented Nuclei (%),U2OS [1]; [6],9%
same,Population Healthy Nuclei (%),U2OS [1]; [6],68%
same,Population Hoechst High Intensity Objects (%),U2OS [1]; [6],3%
same,Population Membrane Permeable-Phenotype (%),U2OS [1]; [6],25%
same,Population Mitochondria Different-Phenotype (%),U2OS [1]; [6],87%
same,Population Mitotic Cells (%),U2OS [1]; [6],72%
same,Population Normal (%),U2OS [1]; [6],96%
same,Population Pyknosed Nuclei (%),U2OS [1]; [6],21%
same,Population Tubulin-Different-Phenotype (%),U2OS [1]; [6],92%
same,Total Cell Count,U2OS [1]; [6],106
same,Population Apoptotic (%),U2OS [1]; [7],39%
same,Population Fragmented Nuclei (%),U2OS [1]; [7],15%
same,Population Healthy Nuclei (%),U2OS [1]; [7],65%
same,Population Hoechst High Intensity Objects (%),U2OS [1]; [7],4%
same,Population Membrane Permeable-Phenotype (%),U2OS [1]; [7],7%
same,Population Mitochondria Different-Phenotype (%),U2OS [1]; [7],4%
same,Population Mitotic Cells (%),U2OS [1]; [7],60%
same,Population Normal (%),U2OS [1]; [7],95%
same,Population Pyknosed Nuclei (%),U2OS [1]; [7],19%
same,Population Tubulin-Different-Phenotype (%),U2OS [1]; [7],3%
same,Total Cell Count,U2OS [1]; [7],203
same,Population Apoptotic (%),U2OS [1]; [8],20%
same,Population Fragmented Nuclei (%),U2OS [1]; [8],22%
same,Population Healthy Nuclei (%),U2OS [1]; [8],57%
same,Population Hoechst High Intensity Objects (%),U2OS [1]; [8],8%
same,Population Membrane Permeable-Phenotype (%),U2OS [1]; [8],6%
same,Population Mitochondria Different-Phenotype (%),U2OS [1]; [8],20%
same,Population Mitotic Cells (%),U2OS [1]; [8],80%
same,Population Normal (%),U2OS [1]; [8],91%
same,Population Pyknosed Nuclei (%),U2OS [1]; [8],20%
same,Population Tubulin-Different-Phenotype (%),U2OS [1]; [8],16%
same,Total Cell Count,U2OS [1]; [8],82
same,Population Apoptotic (%),U2OS [1]; [9],40%
same,Population Fragmented Nuclei (%),U2OS [1]; [9],11%
same,Population Healthy Nuclei (%),U2OS [1]; [9],45%
same,Population Hoechst High Intensity Objects (%),U2OS [1]; [9],14%
same,Population Membrane Permeable-Phenotype (%),U2OS [1]; [9],16%
same,Population Mitochondria Different-Phenotype (%),U2OS [1]; [9],85%
same,Population Mitotic Cells (%),U2OS [1]; [9],59%
same,Population Normal (%),U2OS [1]; [9],85%
same,Population Pyknosed Nuclei (%),U2OS [1]; [9],43%
same,Population Tubulin-Different-Phenotype (%),U2OS [1]; [9],75%
same,Total Cell Count,U2OS [1]; [9],140
same,Population Apoptotic (%),U2OS [1]; [10],33%
same,Population Fragmented Nuclei (%),U2OS [1]; [10],8%
same,Population Healthy Nuclei (%),U2OS [1]; [10],46%
same,Population Hoechst High Intensity Objects (%),U2OS [1]; [10],2%
same,Population Membrane Permeable-Phenotype (%),U2OS [1]; [10],22%
same,Population Mitochondria Different-Phenotype (%),U2OS [1]; [10],79%
same,Population Mitotic Cells (%),U2OS [1]; [10],66%
same,Population Normal (%),U2OS [1]; [10],97%
same,Population Pyknosed Nuclei (%),U2OS [1]; [10],45%
same,Population Tubulin-Different-Phenotype (%),U2OS [1]; [10],69%
same,Total Cell Count,U2OS [1]; [10],109
same,Population Apoptotic (%),U2OS [1]; [11],31%
same,Population Fragmented Nuclei (%),U2OS [1]; [11],8%
same,Population Healthy Nuclei (%),U2OS [1]; [11],78%
same,Population Hoechst High Intensity Objects (%),U2OS [1]; [11],5%
same,Population Membrane Permeable-Phenotype (%),U2OS [1]; [11],3%
same,Population Mitochondria Different-Phenotype (%),U2OS [1]; [11],5%
same,Population Mitotic Cells (%),U2OS [1]; [11],68%
same,Population Normal (%),U2OS [1]; [11],94%
same,Population Pyknosed Nuclei (%),U2OS [1]; [11],13%
same,Population Tubulin-Different-Phenotype (%),U2OS [1]; [11],5%
same,Total Cell Count,U2OS [1]; [11],299
same,Population Apoptotic (%),U2OS [1]; [12],40%
same,Population Fragmented Nuclei (%),U2OS [1]; [12],19%
same,Population Healthy Nuclei (%),U2OS [1]; [12],65%
same,Population Hoechst High Intensity Objects (%),U2OS [1]; [12],9%
same,Population Membrane Permeable-Phenotype (%),U2OS [1]; [12],4%
same,Population Mitochondria Different-Phenotype (%),U2OS [1]; [12],17%
same,Population Mitotic Cells (%),U2OS [1]; [12],60%
same,Population Normal (%),U2OS [1]; [12],90%
same,Population Pyknosed Nuclei (%),U2OS [1]; [12],14%
same,Population Tubulin-Different-Phenotype (%),U2OS [1]; [12],13%
same,Total Cell Count,U2OS [1]; [12],113
same,Population Apoptotic (%),U2OS [1]; [13],62%
same,Population Fragmented Nuclei (%),U2OS [1]; [13],19%
same,Population Healthy Nuclei (%),U2OS [1]; [13],32%
same,Population Hoechst High Intensity Objects (%),U2OS [1]; [13],18%
same,Population Membrane Permeable-Phenotype (%),U2OS [1]; [13],8%
same,Population Mitochondria Different-Phenotype (%),U2OS [1]; [13],76%
same,Population Mitotic Cells (%),U2OS [1]; [13],37%
same,Population Normal (%),U2OS [1]; [13],81%
same,Population Pyknosed Nuclei (%),U2OS [1]; [13],48%
same,Population Tubulin-Different-Phenotype (%),U2OS [1]; [13],63%
same,Total Cell Count,U2OS [1]; [13],175
same,Population Apoptotic (%),U2OS [1]; [14],48%
same,Population Fragmented Nuclei (%),U2OS [1]; [14],9%
same,Population Healthy Nuclei (%),U2OS [1]; [14],40%
same,Population Hoechst High Intensity Objects (%),U2OS [1]; [14],12%
same,Population Membrane Permeable-Phenotype (%),U2OS [1]; [14],21%
same,Population Mitochondria Different-Phenotype (%),U2OS [1]; [14],78%
same,Population Mitotic Cells (%),U2OS [1]; [14],51%
same,Population Normal (%),U2OS [1]; [14],87%
same,Population Pyknosed Nuclei (%),U2OS [1]; [14],50%
same,Population Tubulin-Different-Phenotype (%),U2OS [1]; [14],53%
same,Total Cell Count,U2OS [1]; [14],133
same,Growth Rate,"U2OS [2]; 0 h, replicate number 2, timepoint 0 hours",0
same,Growth Rate,"U2OS [2]; 6 h, replicate number 2, timepoint 6 hours",1
same,Growth Rate,"U2OS [2]; 12 h, replicate number 1, timepoint 12 hours",1
same,Growth Rate,"U2OS [2]; 18 h, replicate number 1, timepoint 18 hours",1
same,Growth Rate,"U2OS [2]; 24 h, replicate number 1, timepoint 24 hours",1
